From PubChem BioAssay
Sampled rows, rich in hits. Any-hit rate of the full collection: about 9.2%.
Autophagy mod: autophagy modulators in MEF cells, primary screen, imaging, high-content, MEF GFP-LC3; MEF GFP-LC3 puncta imaging; test concentration mostly 10 µM; calls only at 10 µM (by protocol); hit rate 0.98% among 190,000;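 active = percentage of spot-positive cells more than 3 SD above its plate mean, without a fluorescence outlier flag or 80% toxicity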
HCT116 bCat-KO: primary screen for growth suppressors in beta-catenin knockout HCT116 cells (colon tumor, human); hit rate 1.5% among 140,000; viability, % at 10 µM; HCT116 beta-catenin knockout viability, CellTiter-Glo, 60 h; active compounds read low;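 active = viability at or under a set limit, the compound median less 4 SD, cut at about 6% in these data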
Dynein transport: inhibitors of GR-EGFP nuclear translocation, primary screen, dynein cargo transport inhibitor project, imaging, high-content, 3617.4 mouse cells; AID 1381, 2008; z-score, hits read low; hit rate 0.47% among 220,000; test concentration mostly 20 µM; stimulated with dexamethasone, 1 µM; active compounds read low;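 active = plate z-score of nuclear minus cytoplasmic receptor signal below a set negative limit, without overly bright fluorescence or cell loss, cut at about -3.5 in these data, passing the limit was not always enough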;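 also: z-score of nuclear minus cytoplasmic ring GR-EGFP intensity difference per well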
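Also added: dexamethasone, 1.0 µM final. Medium: tet-free, stripped-serum medium. Detection: fixed, Hoechst-stained cells imaged at 10x for EGFP. Read-out: nuclear-to-cytoplasmic GR-EGFP distribution per well. Times: induction 48 h, compound 1 h, agonist 30 min.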
L major viab: Leishmania major promastigote growth inhibition, primary screen | hit rate 9% among 200,000 | inhibition, % at 10 µM | Leishmania major promastigotes, resazurin fluorescence viability | AID 1063, 2008; in the data active = inhibition above about 50%;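 also: promastigotes grown with compound for 44 hours at 28 °C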
PTEN del growth: growth suppression of PTEN-null HCT116, primary screen, cell-based, CellTiter-Glo | HCT116 PTEN-null viability, 60 h; active compounds read low | viability, % at 10 µM | hit rate 1.2% among 140,000;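 active = viability at or below a set limit, 4 SD under the median of all tested compounds, cut at about 3.7% in these data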;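 also: PTEN knockout HCT116 line with beta catenin targeted HCT116 as companion control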
Numbers stand for hits; – = inactive; · = no result given; + = active, no number.

SMILES | Autophagy mod | HCT116 bCat-KO | Dynein transport | L major viab | PTEN del growth
COC(=O)c1c(NC(=O)c2ccccc2[N+](=O)[O-])sc2c1CC(C)(C)NC2(C)C | – | – | – | 96 | –
CC(C)n1c(O)c(N=Nc2ccc(Cl)nn2)c2ccccc21 | + | – | – | – | –
Cc1noc(C)c1S(=O)(=O)N1CCC(C(=O)NC2CCN(Cc3ccccc3)CC2)CC1 | – | – | – | 88.9 | –
CCCCCCNS(=O)(=O)c1nc2nc(C)cc(C)n2n1 | – | – | – | – | –
Cc1nn(-c2ccccc2)c2nc(=O)n(-c3ccccc3)cc12 | – | – | – | – | –
O=C(CN1CCCCCC1)Nc1ccc(Oc2ccccc2)cc1 | – | · | – | 62 | ·
COc1cc(OC)c(C(=O)CCC(=O)O)cc1OC | – | – | – | 71 | –
COc1ccc(OC)c(NC(=O)C(=O)NCc2ccncc2)c1 | – | – | – | – | –
COc1cc2c(cc1OC)C(c1cccs1)N(C(=S)NC(C)C)CC2 (centres undefined) | – | · | – | – | ·
CCOc1cc(C(=O)OCC(=O)NC(C)c2ccccc2)ccc1OCC(=O)N1CCOCC1 (centres undefined) | – | · | – | – | ·
COC1CCCN(Cc2cn(C)nc2-c2ccc(Oc3ccccc3)cc2)C1 (centres undefined) | – | · | – | 73 | ·
Cc1ccc(N(CC(=O)NCCSCc2ccco2)S(=O)(=O)c2ccc(F)cc2)cc1 | – | · | – | 69 | ·
COc1ccc(CN2C3CCCC2CC(NC(=O)Nc2cccc(C)c2)C3)cc1 (centres undefined) | – | – | – | 90.2 | –
CN(C)S(=O)(=O)c1ccc(NC(=O)CN2CCCc3ccccc32)cc1 | – | · | – | – | ·
O=[N+]([O-])c1cccc2ccc(/C=C/c3ccc(F)cc3)nc12 | – | – | – | 56.6 | –
Cc1ccc(-c2nc3cccnc3o2)cc1NC(=O)COc1ccc(Cl)cc1C | – | – | – | 94 | –
Cc1ccnn1CC(=O)N/N=C/c1cn[nH]c1-c1ccccc1 | · | · | – | · | ·
Cc1cc(=O)oc2cc(OCc3ccc(C(=O)N4CCN(c5ccccc5)CC4)cc3)ccc12 | – | – | – | 65 | –
COc1cc(C#N)c(NC(=O)CN2CCN(CCO)CC2)cc1OC | – | · | – | – | ·
Cc1cc([N+](=O)[O-])nn1CC(=O)NCc1ccco1 | – | – | – | 50 | –
CCCC(=O)Nc1cc(C(F)(F)F)ccc1N1CCOCC1 | – | · | – | – | ·
CC12CN3CCN(CC(C3)/C1=N\N=C1/C3CN4CCN(C3)CC1(C)C4)C2 | – | – | – | – | –
O=C(NCCCN1CCOCC1)C(=O)N/N=C/c1cccc2ccccc12 | · | · | – | · | ·
COCCN(CCOC)C(=O)COC(=O)c1cc([N+](=O)[O-])ccc1Cl | · | · | – | · | ·
CCCCCCCCCC[n+]1cccc(C(=O)N(CC)CC)c1 | – | – | – | 90.5 | –
SMILES | Autophagy mod | HCT116 bCat-KO | Dynein transport | L major viab | PTEN del growth
COC(C[C@@H](O)CC(=O)[C@H](C)OCc1ccccc1)OC | · | · | – | · | ·
Cc1cc(C)c(NC(=S)N(CCCN2CCOCC2)Cc2cccnc2)c(C)c1 | – | · | – | – | ·
CCNC(=O)/C(C#N)=C/c1c(N2CCN(Cc3ccc4c(c3)OCO4)CC2)nc2c(C)cccn2c1=O | – | – | – | 55 | –
Cc1ccc(SCCCCN2CCNCC2)cc1 | – | – | – | 99.8 | –
Cc1cccc(NS(=O)(=O)c2ccc3nc(-c4ccccc4)[nH]c3c2)c1C | – | – | – | 59.2 | –
CC(C)(C)c1ccc(S(=O)(=O)N(CCCN2CCOCC2)Cc2cccs2)cc1 | – | – | – | 95 | –
O=C(Nc1ccc(-c2nc3ccc(NC(=O)c4cccs4)cc3[nH]2)cc1)c1cccs1 | – | – | – | – | –
O=C(Nc1ccc(-c2nc3ccccc3[nH]2)cc1)c1ccc(N2C(=O)CCC2=O)cc1 | – | – | – | 50.0 | –
CCN1CCN(c2cc(C)c3cc(NC(=S)N4CCCC4)ccc3n2)CC1 | – | · | – | – | ·
COc1ccc(N2CCN(C(c3nnnn3CCc3ccccc3)C(C)C)CC2)cc1 (centres undefined) | – | – | – | 89 | –
C/C(=N\Nc1ccc([N+](=O)[O-])cc1)c1cccc(N)c1 | – | – | – | 61.2 | –
S=c1[nH]nc(-c2ccncc2)n1/N=C/C(Cl)=C\c1ccccc1 | – | · | – | 53.1 | ·
c1ccc2sc(NN=C3CCCCCC3)nc2c1 | – | · | – | 62.7 | ·
C/C(=N\NC(=O)c1ccccc1O)C1C(=O)c2ccccc2C1=O | – | 4.0 | – | – | –
